# Data published in ChEMBL document CHEMBL3286113, “New potent antibacterial oxazolidinone (MRX-I) with an improved class safety profile” (J Med Chem, 2014).
# Tests used:
# [1] = test system: Streptococcus pneumoniae; test: Antibacterial activity against penicillin intermediate-sensitive Streptococcus pneumoniae ATCC 49619 clinical isolate in po dosed mouse systemic infection model; assay type: functional; details: ATCC 49619, po
# [2] = test system: Rattus norvegicus; test: Toxicity in female rat assessed as effect on lymphocyte count at 100 mg/kg/day, po bid administered for 4 weeks (reference value: 74.8%); assay type: organism-based; parameters: route oral; details: in vivo, 672 h
# [3] = test system: Streptococcus pneumoniae; test: Bactericidal activity against penicillin-resistant Streptococcus pneumoniae; assay type: functional
# [4] = test system: Staphylococcus aureus; test: Antibacterial activity against methicillin-sensitive Staphylococcus aureus ATCC 29213; assay type: functional
# [5] = test system: Rattus norvegicus; test: Toxicity in female rat assessed as effect on hemoglobin level at 100 mg/kg/day, po bid administered for 4 weeks (reference value: 141.8 g/L); assay type: organism-based; parameters: route oral; details: in vivo, 672 h
# [6] = test system: Staphylococcus haemolyticus; test: Antibacterial activity against Staphylococcus haemolyticus; assay type: functional
# [7] = test system: Streptococcus anginosus; test: Antibacterial activity against Streptococcus anginosus; assay type: functional
# [8] = test system: Streptococcus pyogenes; test: Antibacterial activity against Streptococcus pyogenes; assay type: functional
# [9] = test system: Enterococcus faecalis; test: Antibacterial activity against vancomycin-sensitive/high-level gentamycin-resistant Enterococcus faecalis isolate HH22 in po dosed mouse systemic infection model; assay type: functional; details: EnGen0297, po
# [10] = test system: Rattus norvegicus; test: Toxicity in female rat assessed as effect on RBC count at 100 mg/kg/day, po bid administered for 4 weeks (reference value: 7.28 x 10^12/L); assay type: organism-based; parameters: route oral; details: in vivo, 672 h
# [11] = test system: Staphylococcus; test: Antibacterial activity against coagulase-negative Staphylococcus; assay type: functional
# [12] = test system: Staphylococcus epidermidis; test: Antibacterial activity against methicillin-sensitive Staphylococcus epidermidis; assay type: functional
# [13] = test system: Streptococcus sanguinis; test: Antibacterial activity against Streptococcus sanguinis; assay type: functional
# [14] = test system: Streptococcus mitis; test: Antibacterial activity against Streptococcus mitis; assay type: functional
# [15] = test system: Staphylococcus aureus; test: Antibacterial activity against methicillin-resistant Staphylococcus aureus by agar dilution method; assay type: functional
# Procedure, shortened: (§1)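 MIC determined by agar dilution across S. aureus/MRSA isolates; MIC90 is the concentration inhibiting 90% of strains tested.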
# [16] = test system: Staphylococcus aureus; test: Antibacterial activity against methicillin-resistant Staphylococcus aureus isolate 0605 in po dosed mouse systemic infection model; assay type: functional; details: isolate 0605, po
# [17] = test system: Staphylococcus saprophyticus; test: Antibacterial activity against Staphylococcus saprophyticus; assay type: functional
# [18] = Myelosuppression activity against human CD34-positive blood stem/progenitor cells assessed as growth inhibition after 9 to 10 days by CellTiter-Glo luminescent assay
# [19] = test system: Streptococcus agalactiae; test: Antibacterial activity against Streptococcus agalactiae; assay type: functional
# [20] = test system: Rattus norvegicus; test: Toxicity in female rat assessed as effect on hematocrit level at 100 mg/kg/day, po bid administered for 4 weeks (reference value: 39.08%); assay type: organism-based; parameters: route oral; details: in vivo, 672 h
# [21] = test system: Streptococcus constellatus; test: Antibacterial activity against Streptococcus constellatus; assay type: functional
# [22] = test system: Rattus norvegicus; test: Toxicity in female rat assessed as effect on WBC count at 100 mg/kg/day, po bid administered for 4 weeks (reference value: 3.66 x 10^9/L); assay type: organism-based; parameters: route oral; details: in vivo, 672 h
# [23] = test system: Staphylococcus epidermidis; test: Antibacterial activity against methicillin-resistant Staphylococcus epidermidis; assay type: functional
# [24] = test system: Rattus norvegicus; test: Toxicity in female rat assessed as effect on platelet count at 100 mg/kg/day, po bid administered for 4 weeks (reference value: 654.6 x 10^9/L); assay type: organism-based; parameters: route oral; details: in vivo, 672 h
# [25] = test system: Streptococcus dysgalactiae subsp. equisimilis; test: Antibacterial activity against Streptococcus equisimilis; assay type: functional
# [26] = test system: Enterococcus faecium; test: Bacteriostatic activity against vancomycin-sensitive Enterococcus faecium; assay type: functional
# [27] = test system: Rattus norvegicus; test: Toxicity in female rat assessed as effect on reticulocyte count at 100 mg/kg/day, po bid administered for 4 weeks (reference value: 1.48%); assay type: organism-based; parameters: route oral; details: in vivo, 672 h
# [28] = test system: Staphylococcus aureus; test: Antibacterial activity against Staphylococcus aureus by agar dilution method; assay type: functional; procedure, shortened: as §1
# [29] = test system: Rattus norvegicus; test: Toxicity in female rat assessed as effect on mean corpuscular volume at 100 mg/kg/day, po bid administered for 4 weeks (reference value: 53.72 fL); assay type: organism-based; parameters: route oral; details: in vivo, 672 h
# [30] = test system: Staphylococcus aureus; test: Antibacterial activity against methicillin-resistant Staphylococcus aureus isolate 0612 in po dosed mouse systemic infection model; assay type: functional; details: isolate 0612, po
# [31] = test system: Enterococcus faecalis; test: Antibacterial activity against vancomycin-resistant Enterococcus faecalis isolate EFL 4041 in po dosed mouse systemic infection model; assay type: functional; details: isolate EFL 4041, po
# [32] = test system: Staphylococcus aureus; test: Antibacterial activity against methicillin-sensitive Staphylococcus aureus isolate 15 in po dosed mouse systemic infection model; assay type: functional; details: isolate 15, po
# [33] = test system: Rattus norvegicus; test: Toxicity in female rat assessed as effect on mean corpuscular hemoglobin level at 100 mg/kg/day, po bid administered for 4 weeks (reference value: 19.5 pg); assay type: organism-based; parameters: route oral; details: in vivo, 672 h
# [34] = test system: Staphylococcus aureus; test: Antibacterial activity against methicillin-resistant Staphylococcus aureus by broth microdilution method; assay type: functional
# Procedure, shortened: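 MIC determined against methicillin-resistant S. aureus strain SAU1009.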
# [35] = test system: Rattus norvegicus; test: Toxicity in female rat assessed as effect on neutrophil count at 100 mg/kg/day, po bid administered for 4 weeks (reference value: 22.4%); assay type: organism-based; parameters: route oral; details: in vivo, 672 h
# [36] = test system: Staphylococcus; test: Antibacterial activity against beta-lactamase-negative Staphylococcus; assay type: functional
# [37] = test system: Streptococcus pneumoniae; test: Antibacterial activity against penicillin-resistant Streptococcus pneumoniae isolate 0613 in po dosed mouse systemic infection model; assay type: functional; details: isolate 0613, po
# [38] = test system: Staphylococcus aureus; test: Antibacterial activity against Staphylococcus aureus in po dosed mouse septicemia model; assay type: functional
# [39] = test system: Staphylococcus aureus; test: Antibacterial activity against methicillin-sensitive Staphylococcus aureus; assay type: functional
# [40] = test system: Streptococcus pneumoniae; test: Bactericidal activity against penicillin intermediate-sensitive Streptococcus pneumoniae; assay type: functional
# [41] = test system: Enterococcus faecalis; test: Bacteriostatic activity against vancomycin-sensitive Enterococcus faecalis; assay type: functional
# [42] = molecular target: T1, Amine oxidase [flavin-containing] A (Homo sapiens, UniProt P21397); test: Inhibition of MAO-A (unknown origin) using tyramine as substrate after 30 to 60 mins by fluorescence plate reader analysis
# T1 sequence (P21397 whole entry): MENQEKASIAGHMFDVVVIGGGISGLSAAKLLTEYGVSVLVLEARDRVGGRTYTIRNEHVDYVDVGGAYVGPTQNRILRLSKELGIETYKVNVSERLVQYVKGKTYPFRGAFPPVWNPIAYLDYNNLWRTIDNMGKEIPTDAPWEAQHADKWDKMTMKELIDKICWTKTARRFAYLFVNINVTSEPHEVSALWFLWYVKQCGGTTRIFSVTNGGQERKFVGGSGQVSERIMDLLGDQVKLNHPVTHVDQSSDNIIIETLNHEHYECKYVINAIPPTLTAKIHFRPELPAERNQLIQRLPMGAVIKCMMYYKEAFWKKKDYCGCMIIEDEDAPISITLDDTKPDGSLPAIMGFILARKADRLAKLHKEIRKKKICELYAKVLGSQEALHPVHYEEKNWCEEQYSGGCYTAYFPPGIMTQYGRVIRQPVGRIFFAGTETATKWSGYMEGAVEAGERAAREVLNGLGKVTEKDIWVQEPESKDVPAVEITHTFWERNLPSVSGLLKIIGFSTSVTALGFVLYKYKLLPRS
# [43] = test system: Staphylococcus aureus; test: Antibacterial activity against linezolid-resistant Staphylococcus aureus isolate 4184; assay type: functional
# [44] = test system: Enterococcus faecium; test: Bacteriostatic activity against vancomycin-resistant Enterococcus faecium; assay type: functional
# [45] = test system: Streptococcus pyogenes; test: Antibacterial activity against Streptococcus pyogenes isolate 556; assay type: functional
# [46] = test system: Enterococcus; test: Bacteriostatic activity against vancomycin-sensitive Enterococcus; assay type: functional
# [47] = test system: Enterococcus faecalis; test: Antibacterial activity against vancomycin-sensitive Enterococcus faecalis ATCC 29212 in po dosed mouse systemic infection model; assay type: functional; details: ATCC 29212, po
# [48] = test system: Streptococcus pneumoniae; test: Bactericidal activity against penicillin-sensitive Streptococcus pneumoniae; assay type: functional
# [49] = test system: Streptococcus pneumoniae; test: Antibacterial activity against penicillin-sensitive Streptococcus pneumoniae isolate 0806 in po dosed mouse systemic infection model; assay type: functional; details: isolate 0806, po
# [50] = test system: Streptococcus pyogenes; test: Antibacterial activity against Streptococcus pyogenes isolate 556 in po dosed mouse systemic infection model; assay type: functional; details: isolate 556, po
# [51] = test system: Staphylococcus aureus; test: Antibacterial activity against methicillin-sensitive Staphylococcus aureus ATCC 29213 in po dosed mouse systemic infection model; assay type: functional; details: ATCC 29213, po
smiles,measurement,setting,value
CC(=O)NC[C@H]1CN(c2ccc(N3CCOCC3)c(F)c2)C(=O)O1 [LINEZOLID],ED50,[1],8.17 mg/kg
same,Activity,[2],86.2%
same,MIC50,[3],0.5 µg/mL
same,MIC90,[3],0.5 µg/mL
same,MIC,[4],1 µg/mL
same,Activity,[5],112.8 g/L
same,MIC,[6],0.5 µg/mL
same,MIC50,[6],0.5 µg/mL
same,MIC90,[6],1 µg/mL
same,MIC50,[7],0.5 µg/mL
same,MIC90,[7],1 µg/mL
same,MIC50,[8],1 µg/mL
same,MIC90,[8],1 µg/mL
same,ED50,[9],5.6 mg/kg
same,Activity,[10],5.52 ×10¹² /L
same,MIC50,[11],0.5 µg/mL
same,MIC90,[11],1 µg/mL
same,MIC50,[12],0.5 µg/mL
same,MIC90,[12],0.5 µg/mL
same,MIC,[13],0.06 µg/mL
same,MIC50,[14],1 µg/mL
same,MIC90,[14],1 µg/mL
same,MIC50,[15],1 µg/mL
same,MIC90,[15],1 µg/mL
same,ED50,[16],10.2 mg/kg
same,MIC50,[17],1 µg/mL
same,MIC90,[17],1 µg/mL
same,IC50,[18],6.3 µg/mL
same,MIC,[19],1 µg/mL
same,MIC50,[19],1 µg/mL
same,MIC90,[19],1 µg/mL
same,Activity,[20],30.18%
same,MIC50,[21],1 µg/mL
same,MIC90,[21],1 µg/mL
same,Activity,[22],1.9 ×10⁹ /L
same,MIC50,[23],0.5 µg/mL
same,MIC90,[23],1 µg/mL
same,Activity,[24],487.4 ×10⁹ /L
same,MIC,[25],0.5 µg/mL
same,MIC50,[25],0.5 µg/mL
same,MIC90,[25],1 µg/mL
same,MIC50,[26],1 µg/mL
same,MIC90,[26],1 µg/mL
same,Activity,[27],1.64%
same,MIC90,[28],8 µg/mL
same,Activity,[29],54.74 fL
same,ED50,[30],8.7 mg/kg
same,ED50,[31],6 mg/kg
same,ED50,[32],5.9 mg/kg
same,Activity,[33],20.52 pg
same,MIC90,[34],2 µg/mL
same,Activity,[35],13%
same,MIC50,[36],0.5 µg/mL
same,MIC90,[36],1 µg/mL
same,ED50,[37],9.3 mg/kg
same,ED50,[38],6.3 mg/kg
same,MIC50,[39],1 µg/mL
same,MIC90,[39],1 µg/mL
same,MIC50,[40],0.5 µg/mL
same,MIC90,[40],0.5 µg/mL
same,MIC50,[41],1 µg/mL
same,MIC90,[41],1 µg/mL
same,IC50,[42],24 µM
same,MIC,[43],> 16 µg/mL
same,MIC,[44],1 µg/mL
same,MIC50,[44],1 µg/mL
same,MIC90,[44],1 µg/mL
same,MIC,[45],1 µg/mL
same,MIC50,[46],1 µg/mL
same,MIC90,[46],1 µg/mL
same,ED50,[47],13.4 mg/kg
same,MIC50,[48],0.5 µg/mL
same,MIC90,[48],1 µg/mL
same,ED50,[49],16.8 mg/kg
same,ED50,[50],7.8 mg/kg
same,ED50,[51],9 mg/kg
